According to ChEMBL document CHEMBL3994637, “Broad spectrum anti-infective properties of benzisothiazolones and the parallels in their anti-bacterial and anti-fungal effects” (Bioorg Med Chem Lett, 2017):
≈ marks a conversion by molar mass, not a printed value.

How the values were obtained:
[1] = system: Staphylococcus aureus; assay: Antibacterial activity against methicillin-resistant Staphylococcus aureus ATCC 700699 by broth microdilution method; type: functional; conditions: Mu50
[2] = system: Sporothrix schenckii; assay: Anti-fungal activity against Sporothrix schenckii after 48 hrs by broth microdilution method; type: functional
[3] = system: Candida parapsilosis; assay: Anti-fungal activity against Candida parapsilosis ATCC 22019 after 48 hrs by broth microdilution method; type: functional; conditions: Lodderomyces parapsilosis, ATCC 22019, 48 h
[4] = system: Staphylococcus aureus; assay: Antibacterial activity against Staphylococcus aureus ATCC 29213 by broth microdilution method; type: functional
[5] = system: Staphylococcus aureus; assay: Antibacterial activity against Staphylococcus aureus ATCC 25923 by broth microdilution method; type: functional
[6] = system: Escherichia coli; assay: Antibacterial activity against Escherichia coli ATCC 9637 by broth microdilution method; type: functional; conditions: W
How it was run: (§1)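 Bacteria were tested by the NCCLS method in Mueller Hinton broth, with gentamicin and norfloxacin as reference drugs.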

[7] = system: Aspergillus fumigatus; assay: Anti-fungal activity against Aspergillus fumigatus after 48 hrs by broth microdilution method; type: functional
[8] = Cytotoxicity against monkey Vero C1008 cells after 72 hrs by MTT assay; type: cell-based; conditions: chlorocebus sabaeus
[9] = system: Trichophyton mentagrophytes; assay: Anti-fungal activity against Trichophyton mentagrophytes after 48 hrs by broth microdilution method; type: functional
[10] = system: Pseudomonas aeruginosa; assay: Antibacterial activity against Pseudomonas aeruginosa ATCC BAA-427 by broth microdilution method; type: functional; how it was run: as §1
[11] = system: Cryptococcus neoformans; assay: Anti-fungal activity against Cryptococcus neoformans after 48 hrs by broth microdilution method; type: functional
[12] = system: Klebsiella pneumoniae; assay: Antibacterial activity against Klebsiella pneumoniae ATCC 27736 by broth microdilution method; type: functional; how it was run: as §1
[13] = system: Candida albicans; assay: Anti-fungal activity against Candida albicans after 48 hrs by broth microdilution method; type: functional
[14] = system: Plasmodium falciparum; assay: Antimalarial activity against chloroquine-sensitive Plasmodium falciparum 3D7 after 72 hrs by SYBR Green-1 staining based fluorescence assay; type: functional; conditions: 3D7, 72 h
[15] = system: Staphylococcus aureus; assay: Antibacterial activity against gentamicin-resistant Staphylococcus aureus ATCC 33592 by broth microdilution method; type: functional
[16] = Selectivity index, ratio of CC50 for monkey Vero C1008 cells to IC50 for chloroquine-sensitive Plasmodium falciparum 3D7; type: toxicity; conditions: read-out: Ratio CC50/IC50

SMILES | MIC [1] [mg/L] | MIC [2] [mg/L] | MIC [3] [mg/L] | MIC [4] [mg/L] | MIC [5] [mg/L] | MIC [6] [mg/L] | MIC [7] [mg/L] | CC50 at 72 h [8] [µM] | MIC [9] [mg/L] | MIC [10] [mg/L] | MIC [11] [mg/L] | MIC [12] [mg/L] | MIC [13] [mg/L] | IC50 [14] [µM] | MIC [15] [mg/L] | selectivity ratio [16] | also measured
COc1ccc(-n2sc3ccccc3c2=O)cc1 | 0.73 (≈ 2.84 µM) | 0.8 (≈ 3.11 µM) | 0.7 (≈ 2.72 µM) | 1.9 (≈ 7.38 µM) | 1.6 (≈ 6.22 µM) | > 50 | 11 (≈ 42.7 µM) | 32.6 | > 50 | > 50 | 1.1 (≈ 4.27 µM) | > 50 | 3.5 (≈ 13.6 µM) | > 2 |  |  | IC50 [2]: 0.4 mg/L (≈ 1.55 µM); IC50 [3]: 0.6 mg/L (≈ 2.33 µM); IC50 [4]: 1.2 mg/L (≈ 4.66 µM); IC50 [5]: 1.5 mg/L (≈ 5.83 µM); IC50 [6]: > 50 mg/L; IC50 [7]: 6.9 mg/L (≈ 26.8 µM); IC50 [9]: > 50 mg/L; IC50 [10]: > 50 mg/L; IC50 [11]: 0.9 mg/L (≈ 3.5 µM); IC50 [12]: > 50 mg/L; IC50 [13]: 2.4 mg/L (≈ 9.33 µM)
O=c1c2ccccc2sn1-c1ccc(F)cc1 | 3.12 (≈ 12.7 µM) | 12.5 (≈ 51 µM) | 12.5 (≈ 51 µM) | 3.12 (≈ 12.7 µM) | 6.25 (≈ 25.5 µM) | > 50 | 25 (≈ 102 µM) | 85.4 | 12.5 (≈ 51 µM) | > 50 | 12.5 (≈ 51 µM) | > 50 | 12.5 (≈ 51 µM) | 0.97 | 3.12 (≈ 12.7 µM) | 84.4 | 
O=c1c2ccccc2sn1-c1cccc(C(F)(F)F)c1 | 6.25 (≈ 21.2 µM) | 12.5 (≈ 42.3 µM) | 25 (≈ 84.7 µM) | 6.25 (≈ 21.2 µM) | 6.25 (≈ 21.2 µM) | > 50 | 25 (≈ 84.7 µM) |  | 12.5 (≈ 42.3 µM) | > 50 | 12.5 (≈ 42.3 µM) | > 50 | 25 (≈ 84.7 µM) | > 2 | 6.25 (≈ 21.2 µM) |  | 
O=c1c2ccccc2sn1-c1ccccc1F | 6.25 (≈ 25.5 µM) | 12.5 (≈ 51 µM) | 12.5 (≈ 51 µM) | 12.5 (≈ 51 µM) | 25 (≈ 102 µM) | > 50 | 25 (≈ 102 µM) |  | 12.5 (≈ 51 µM) | > 50 | 12.5 (≈ 51 µM) | > 50 | 12.5 (≈ 51 µM) | > 2 | 12.5 (≈ 51 µM) |  | 
O=c1c2ccccc2sn1-c1ccc(Cl)cc1 | 3.12 (≈ 11.9 µM) | 12.5 (≈ 47.8 µM) | 12.5 (≈ 47.8 µM) | 6.25 (≈ 23.9 µM) | 6.25 (≈ 23.9 µM) | > 50 | 25 (≈ 95.5 µM) | 71.7 | 12.5 (≈ 47.8 µM) | > 50 | 12.5 (≈ 47.8 µM) | > 50 | 12.5 (≈ 47.8 µM) | 0.92 | 6.26 (≈ 23.9 µM) | 70.8 | 
O=c1c2ccccc2sn1-c1cccc2ccccc12 | 3.12 (≈ 11.2 µM) | 12.5 (≈ 45.1 µM) | 25 (≈ 90.1 µM) | 6.25 (≈ 22.5 µM) | 3.12 (≈ 11.2 µM) | > 50 | 50 (≈ 180 µM) | 90.8 | 12.5 (≈ 45.1 µM) | > 50 | 25 (≈ 90.1 µM) | > 50 | 25 (≈ 90.1 µM) | 2.64 | 6.25 (≈ 22.5 µM) | 34.4 | 
O=c1c2ccccc2sn1-c1cccc(Cl)c1 | 3.12 (≈ 11.9 µM) | 12.5 (≈ 47.8 µM) | 25 (≈ 95.5 µM) | 6.25 (≈ 23.9 µM) | 6.25 (≈ 23.9 µM) | > 50 | 25 (≈ 95.5 µM) |  | 12.5 (≈ 47.8 µM) | > 50 | 12.5 (≈ 47.8 µM) | > 50 | 25 (≈ 95.5 µM) | > 2 | 6.25 (≈ 23.9 µM) |  | 
O=c1c2ccccc2sn1-c1ccccc1 | 0.77 (≈ 3.39 µM) | 1.7 (≈ 7.48 µM) | 0.8 (≈ 3.52 µM) | 2.1 (≈ 9.24 µM) | 1.6 (≈ 7.04 µM) | > 50 | 6.4 (≈ 28.2 µM) | 19.4 | 0.8 (≈ 3.52 µM) | > 50 | 1.21 (≈ 5.32 µM) | > 50 | 3.02 (≈ 13.3 µM) | 0.74 |  | 26.3 | IC50 [2]: 0.6 mg/L (≈ 2.64 µM); IC50 [3]: 0.7 mg/L (≈ 3.08 µM); IC50 [4]: 1.6 mg/L (≈ 7.04 µM); IC50 [5]: 1.1 mg/L (≈ 4.84 µM); IC50 [6]: > 50 mg/L; IC50 [7]: 6.1 mg/L (≈ 26.8 µM); IC50 [9]: 0.7 mg/L (≈ 3.08 µM); IC50 [10]: > 50 mg/L; IC50 [11]: 0.9 mg/L (≈ 3.96 µM); IC50 [12]: > 50 mg/L; IC50 [13]: 2.9 mg/L (≈ 12.8 µM)
